# Published values from different studies.
# Target: Tyrosine-protein kinase Fyn (FYN, Homo sapiens, UniProt P06241)
Compound,assay,setting,measurement,result
CNC(=O)c1cc(Oc2ccc(NC(=O)Nc3ccc(Cl)c(C(F)(F)F)c3)cc2)ccn1,"enzyme activity, inhibitor",10 µM,inhibition,44%
C=CC(=O)Nc1cc(Nc2nccc(Nc3cc(Cl)c(F)cc3C(C)(C)O)n2)c(OC)cc1N1CC[C@@H](N(C)C)C1,"enzyme activity, inhibitor",1 µM,inhibition,23%
Cn1cnc(Br)c1C1=CN(c2ncnc3[nH]cnc23)CCS1,"enzyme activity, inhibitor, radiometric",2 µM,inhibition,44%
CC(C)(C)c1nc(-c2cccc(NS(=O)(=O)c3c(F)cccc3F)c2F)c(-c2ccnc(N)n2)s1,"enzyme activity, inhibitor, radiometric",1 µM,remaining activity,36%
COc1cccc(CNC(=O)c2nc3scc(COCc4ccc(C(=O)O)cc4)c3c(=O)[nH]2)c1,"cell-free assay, competition with immobilised ligand",1 µM,remaining binding,81.1%
CCN(CC)c1ccc(C2=NNC(=O)CC2C)cc1[N+](=O)[O-] (stereo not shown),"enzyme activity, inhibitor",10 µM,remaining activity,110%
O=C(Nc1cnn(-c2csc(C(=O)NC3COC3)c2)c1)Nc1ccccc1Cl,"enzyme activity, inhibitor",5 µM,remaining activity,97.8%
CCN(CC)CCNC(=O)c1c(C)[nH]c(/C=C2\C(=O)Nc3ccc(F)cc32)c1C,"enzyme activity, inhibitor",0.3 µM,inhibition,35%
CC(C)c1ccc(NC(=O)c2cccs2)c(-c2nc3ccccc3[nH]c2=O)c1,"enzyme activity, inhibitor",1 µM,activity vs control,103%
Cc1ccc(NC(=O)c2ccc(C)c(C(F)(F)F)c2)cc1C#Cc1nn(C2CCC(O)CC2)c2ncnc(N)c12 (stereo not shown),cell-free assay,10 µM,remaining signal,0%
CCc1ccccc1C(=O)Nc1n[nH]c2c(C)c(F)c(C3C(C#N)=C(C)N(C)C(C)=C3C#N)cc12,"cell-free assay, competition with immobilised ligand",1 µM,remaining binding,100%
CNC(=O)c1cc2c(Oc3ccc(NC(=O)C4(C(=O)Nc5ccc(F)cc5)CC4)cc3)ccnc2cc1OC,"enzyme activity, inhibitor, radiometric",1 µM,inhibition,72%
CC(C)(O)[C@H]1CC[C@H](Nc2ccc3ncc(-c4cccc(C(F)(F)F)c4)n3n2)CC1,"enzyme activity, inhibitor",1 µM,remaining activity,22.4%
N#CCCc1ccc2c(c1)-c1[nH]c3ccc([N+](=O)[O-])cc3c1CC(=O)N2,cell-free assay,0.5 µM,remaining signal,52.2%
COc1cc2ncnc(Nc3ccc(Oc4ccccc4)c(C)c3C)c2cc1OC,"enzyme activity, inhibitor",1 µM,inhibition,42%
Cc1cnc(NC2CCOCC2)nc1-n1cnc(C(=O)NC(CN)c2cc(F)cc(Cl)c2)c1 (stereo not shown),"enzyme activity, inhibitor, radiometric",1 µM,remaining activity,100%
Cc1cc(-n2nc(Cc3cc(F)cc(C(F)(F)F)c3)nc2C)ccc1C(N)=O,"cell-free assay, competition with immobilised ligand",1 µM,remaining binding,100%
CNCc1ccc(-c2cc(-c3nc(-c4ccc(S(=O)(=O)C(C)C)cc4)cnc3N)on2)cc1,"enzyme activity, inhibitor",2 µM,inhibition,27%
c1ccc(CNc2nc(N3CCOc4ccccc43)nc3c2CCCC3)cc1,"target engagement in cells, inhibitor, chemoproteomics",20 mM,inhibition,-18%
COc1ccc2c(O[C@@H]3C[C@H]4C(=O)N[C@]5(C(=O)O)CC5/C=C\CCCCC[C@H](NC(=O)OC5CCCC5)C(=O)N4C3)cc(-c3csc(NC(=O)C(C)C)n3)nc2c1C (stereo partly shown),"cell-free assay, competition with immobilised ligand",1 µM,remaining binding,100%
Nc1ncnc2occ(-c3ccc(NC(=O)Nc4cc(C(F)(F)F)ccc4F)cc3)c12,"enzyme activity, inhibitor",20 µM,remaining activity,2.8%
COc1cc(Nc2c(C#N)cnc3cc(OCCCN4CCN(C)CC4)c(OC)cc23)c(Cl)cc1Cl,cell-free assay,0.5 µM,remaining signal,29.4%
O=c1nc(-c2ccccn2)sc2ccccc12,"binding, competition with immobilised ligand",1 µM,remaining binding,100%
C[S+]([O-])c1ccc(-c2nc(-c3ccncc3)c(-c3ccc(F)cc3)[nH]2)cc1 (stereo not shown),cell-free assay,0.5 µM,remaining signal,89.8%
CNC(=O)Nc1ccc2c(c1)[C@@]1(CC2)OC(=O)N(CC(=O)N(Cc2ccc(F)cc2)[C@@H](C)C(F)(F)F)C1=O,"cell-free assay, competition with immobilised ligand",1 µM,remaining binding,79%
O=c1cc(-c2cccc3c2Sc2ccccc2S3)oc(N2CCOCC2)c1,"enzyme activity, inhibitor",0.5 µM,remaining activity,88.6%
Cc1nc(C2CCN(C(=O)c3ccc(OC(F)(F)F)cc3N)CC2)c2ncc(N3CCN(C)CC3)cc2n1,"cell-free assay, competition with immobilised ligand",1 µM,remaining binding,96%
COc1cc(OC)c(C=C2C(O)=Nc3ccccc32)c(OC)c1,"cell-free assay, inhibitor",0.5 µM,remaining signal,100%
CN(C(=O)c1ccccc1)c1cc(N(C)c2ccc3c(c2)CCc2ccc(C(=O)NCCN4CCOCC4)cc2C3=O)ccc1F,"cell-free assay, competition with immobilised ligand",1 µM,remaining binding,61%
O=C1Nc2ccc(Cl)cc2C1=Cc1cc(Cl)c(O)c(Cl)c1,cell-free assay,0.5 µM,remaining signal,73%
CCCCNc1ncc2c(-c3ccc(F)cc3)nn(C[C@H]3CC[C@H](N)CC3)c2n1,"target engagement in cells, inhibitor, chemoproteomics",20 mM,inhibition,> 96%
